pEC50, pKi: −log10 of the molar value. The source made the active and inactive calls. The calls are words filed in the database; no cut-off is given here.
Legend:
MDCK = assay: Inhibition of P-glycoprotein (unknown origin) expressed in MDCK cells assessed as ATP depletion at 100 uM by bioluminescence ATP assay; format: cell-based; settings: Homo sapiens
How it was run: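 MDCK-MDR1 cells (human MDR1-transfected) plated, incubated overnight at 37 °C, 5% CO2, then exposed to test compound in complete medium for 2 h at 37 °C. Cells lysed; ATP measured by firefly luciferase/D-luciferin luminescence after 10 min dark adaptation. Percentage ATP depletion reported at 100 μM.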

[1] = Displacement of [3H]DTG from rat liver sigma2 receptor by scintillation counting analysis in presence of pentazocine
[2] = Inhibition of P-glycoprotein (unknown origin) expressed in MDCK cells assessed as reduction of calcein-AM transport after 30 mins by fluorescence assay; format: cell-based, Homo sapiens
How it was run: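 Confluent MDCK-MDR1 monolayers (50,000 cells/well, overnight) preincubated with compound (0.1–100 µM in medium) 30 min at 37 °C, then Calcein-AM added (2.5 µM final) for 30 min. Washed three times with ice-cold PBS; calcein fluorescence read at ex 485/em 535 nm versus untreated basal. EC50 from fit of % fluorescence increase versus log dose.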

[3] = molecular target: Sigma non-opioid intracellular receptor 1 (Cavia porcellus, UniProt Q60492); assay: Displacement of [3H]-(+)-pentazocine from guinea pig brain sigma1 receptor by scintillation counting analysis
[4] = molecular target: Sigma non-opioid intracellular receptor 1 (Cavia porcellus) (UniProt Q60492); assay: Displacement of [3H]-(+)-pentazocine from guinea pig brain sigma1 receptor at […] by scintillation counting analysis
[5] = Displacement of [3H]DTG from rat liver sigma2 receptor at 10^-11 M by scintillation counting analysis in presence of pentazocine

Sequence of Sigma non-opioid intracellular receptor 1 (Q60492 whole entry): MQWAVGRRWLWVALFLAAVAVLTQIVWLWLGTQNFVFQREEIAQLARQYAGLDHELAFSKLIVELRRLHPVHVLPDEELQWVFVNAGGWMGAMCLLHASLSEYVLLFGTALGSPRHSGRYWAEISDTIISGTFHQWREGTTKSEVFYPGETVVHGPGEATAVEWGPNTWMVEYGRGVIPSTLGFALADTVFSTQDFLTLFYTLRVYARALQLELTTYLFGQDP
Sequence of Sigma non-opioid intracellular receptor 1 (Cavia porcellus) (Q60492 whole entry): as above

| SMILES | inhibition (MDCK) | pKi [1] | pEC50 [2] | pKi [3] | inhibition [4] [%] | inhibition [5] [%] |
| --- | --- | --- | --- | --- | --- | --- |
| COc1cc2c(cc1OC)CN(C(=O)CCCc1cn(-c3ccc(F)cc3)c3ccccc13)CC2 | Active | < 5.00 | 5.65 | < 5.30 |  |  |
| COc1cccc2c1CCCC2CCC(=O)N1CCC(c2ccc(F)cc2)CC1 (stereo unspecified) |  | 5.19 | 4.59 | 5.53 |  |  |
| COc1cccc2c1CCCC2CCC(=O)N1CCC2(CC1)OCc1ccccc12 (stereo unspecified) |  | 5.49 | 5.27 | 6.59 |  |  |
| COc1cccc2c1CCCC2CCCN1CCC(c2ccc(F)cc2)CC1 (stereo unspecified) |  | 7.65 | 5.70 |  | 80 |  |
| COc1cc2c(cc1OC)CN(CC(=O)N[C@@H]1CCCc3c(OC)cccc31)CC2 |  | 5.71 | 5.02 | < 5.30 |  |  |
| COc1cc2c(cc1OC)CN(CC(=O)NCc1cn(-c3ccc(F)cc3)c3ccccc13)CC2 |  | 5.79 | 6.04 | < 5.30 |  |  |
| COc1cc2c(cc1OC)CN(CC/C=C1\CCCc3c(OC)cccc31)CC2 |  |  | 6.09 |  |  |  |
| COc1cccc2c1CCCC2CCC(=O)N1CCC(C2CCCCC2)CC1 (stereo unspecified) |  | < 5.00 | 4.51 | < 5.30 |  |  |
| COc1cc2c(cc1OC)C(=O)N(CCCCn1c3ccccc3c3ccccc31)CC2 | 30% | < 5.00 | 5.72 | < 5.30 |  |  |
| COc1cc2c(cc1OC)CN(CCCC(=O)n1c3ccccc3c3ccccc31)CC2 | Active | < 5.00 | 6.09 | < 5.30 |  |  |
| COc1cc2c(cc1OC)CN(CCCCn1c3ccccc3c3ccccc31)CC2 | Active | 10.40 | 6.38 | 5.66 |  |  |
| COc1cc2c(cc1OC)CN(CCCC1CCCc3c(OC)cccc31)CC2 (stereo unspecified) | Active |  | 5.94 |  |  | 96 |
| COc1cc2c(cc1OC)C(=O)N(CCCCc1cn(-c3ccc(F)cc3)c3ccccc13)CC2 | inactive | < 5.00 | 5.63 | < 5.30 |  |  |
| COc1cc2c(cc1OC)CN(CCCCc1cn(-c3ccc(F)cc3)c3ccccc13)CC2 | inactive | 8.27 | 6.68 | 5.86 |  |  |
| COc1cc2c(cc1OC)CN(CC(=O)NC1CCCc3c(OC)cccc31)CC2 (racemic) |  | 5.74 | 5.00 | < 5.30 |  |  |
| COc1cccc2c1CCCC2CCCN1CCC2(CC1)OCc1ccccc12 (stereo unspecified) |  | 7.39 | 5.57 |  | 76 |  |
| COc1cccc2c1CCCC2CCCN1CCC(C2CCCCC2)CC1 (stereo unspecified) |  | 7.73 | 5.72 |  |  |  |
| COc1cc2c(cc1OC)CN(CC(=O)N[C@H]1CCCc3c(OC)cccc31)CC2 |  | 5.75 | 5.00 | < 5.30 |  |  |
| COc1cc2c(cc1OC)CN(C(=O)CCC1CCCc3c(OC)cccc31)CC2 (stereo unspecified) | Active | < 5.00 | 5.54 | < 5.30 |  |  |
